{"source": "ChEMBL document CHEMBL1932935", "about": "“Synthesis and biological effects of some kynurenic acid analogs” (Bioorg Med Chem, 2011)", "key": {"Hippocampus": {"tested_on": "Hippocampus", "experiment": "Antiexcitatory activity in rat hippocampus pyramidal CA1 region assessed as reduction in field excitatory postsynaptic potential at 16 uM by electrophysiologic method", "assay_type": "functional", "method_in_brief": "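Acute rat hippocampal slices; recording solution ACSF with 3 mM CaCl2 and 1.5 mM MgSO4, 1.5–2 mL/min flow, 34 °C. Schaffer collaterals stimulated; fEPSP amplitude recorded in CA1 pyramidal layer before, during and after bath application of compound in ACSF. Amplitudes normalized to 10-min control period; four slices per compound.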"}, "Rattus norvegicus [1]": {"tested_on": "Rattus norvegicus", "experiment": "Inhibition of NMDA in intraperitoneally dosed Wistar rat hippocampus pyramidal CA1 region assessed as reduction in amplitude of population spike by electrophysologic method", "assay_type": "functional, organism-based"}, "Mus musculus [2]": {"tested_on": "Mus musculus", "experiment": "Toxicity in C57/BL6 mouse assessed as effect on ambulation time dosed intraperitoneally equimolar to 200 mg/kg KYNA-1 as single dose measured after 2 hrs by open field test", "assay_type": "organism-based, C57Bl/6", "parameters": "dose 200 mg/kg, route intraperitoneal", "details": "in vivo, ip", "method_in_brief": "(§1)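 Six-week-old male C57Bl/6 mice, dosed ip once daily at 5 mL/kg in distilled water adjusted to pH 6.5; saline controls. Acute testing was 2 h after a single dose; chronic testing was on day 9, 2 h after the last of 9 daily doses. Each mouse was placed in a black open-field box (48×48×40 cm) and video-tracked for 5 min, scoring ambulation time, mean velocity and rearings.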"}, "Mus musculus [3]": {"tested_on": "Mus musculus", "experiment": "Toxicity in C57/BL6 mouse assessed as effect on ambulation time dosed intraperitoneally equimolar to 200 mg/kg KYNA-1 for 9 days measured after 2 hrs post last dose by open field test", "assay_type": "organism-based, C57Bl/6", "parameters": "dose 200 mg/kg, route intraperitoneal", "details": "in vivo, ip", "method_in_brief": "as §1"}, "Mus musculus [4]": {"tested_on": "Mus musculus", "experiment": "Toxicity in C57/BL6 mouse assessed as effect on movement velocity dosed intraperitoneally equimolar to 200 mg/kg KYNA-1 as single dose measured after 2 hrs by open field test", "assay_type": "organism-based, C57Bl/6", "parameters": "dose 200 mg/kg, route intraperitoneal", "details": "in vivo, ip", "method_in_brief": "as §1"}, "Mus musculus [5]": {"tested_on": "Mus musculus", "experiment": "Toxicity in C57/BL6 mouse assessed as effect on movement velocity dosed intraperitoneally equimolar to 200 mg/kg KYNA-1 for 9 days measured after 2 hrs post last dose by open field test", "assay_type": "organism-based, C57Bl/6", "parameters": "dose 200 mg/kg, route intraperitoneal", "details": "in vivo, ip", "method_in_brief": "as §1"}, "Mus musculus [6]": {"tested_on": "Mus musculus", "experiment": "Toxicity in C57/BL6 mouse assessed as decrease in number of rearings dosed intraperitoneally equimolar to 200 mg/kg KYNA-1 as single dose measured after 2 hrs by open field test", "assay_type": "organism-based, C57Bl/6", "parameters": "dose 200 mg/kg, route intraperitoneal", "details": "in vivo, ip", "method_in_brief": "as §1"}, "Mus musculus [7]": {"tested_on": "Mus musculus", "experiment": "Toxicity in C57/BL6 mouse assessed as decrease in number of rearings dosed intraperitoneally equimolar to 200 mg/kg KYNA-1 for 9 days measured after 2 hrs post last dose by open field test", "assay_type": "organism-based, C57Bl/6", "parameters": "dose 200 mg/kg, route intraperitoneal", "details": "in vivo, ip", "method_in_brief": "as §1"}, "Mus musculus [8]": {"tested_on": "Mus musculus", "experiment": "Toxicity in C57/BL6 mouse assessed as effect on ambulation time at 200 mg/kg, ip administered as single dose measured after 2 hrs by open field test", "assay_type": "organism-based, C57Bl/6", "parameters": "dose 200 mg/kg, route intraperitoneal", "details": "in vivo", "method_in_brief": "as §1"}, "Mus musculus [9]": {"tested_on": "Mus musculus", "experiment": "Toxicity in C57/BL6 mouse assessed as effect on ambulation time at 200 mg/kg, ip for 9 days measured after 2 hrs post last dose by open field test", "assay_type": "organism-based, C57Bl/6", "parameters": "dose 200 mg/kg, route intraperitoneal", "details": "in vivo", "method_in_brief": "as §1"}, "Mus musculus [10]": {"tested_on": "Mus musculus", "experiment": "Toxicity in C57/BL6 mouse assessed as effect on movement velocity at 200 mg/kg, ip administered as single dose measured after 2 hrs by open field test", "assay_type": "organism-based, C57Bl/6", "parameters": "dose 200 mg/kg, route intraperitoneal", "details": "in vivo", "method_in_brief": "as §1"}, "Mus musculus [11]": {"tested_on": "Mus musculus", "experiment": "Toxicity in C57/BL6 mouse assessed as effect on movement velocity at 200 mg/kg, ip for 9 days measured after 2 hrs post last dose by open field test", "assay_type": "organism-based, C57Bl/6", "parameters": "dose 200 mg/kg, route intraperitoneal", "details": "in vivo", "method_in_brief": "as §1"}, "Mus musculus [12]": {"tested_on": "Mus musculus", "experiment": "Toxicity in C57/BL6 mouse assessed as decrease in number of rearings at 200 mg/kg, ip administered as single dose measured after 2 hrs by open field test", "assay_type": "organism-based, C57Bl/6", "parameters": "dose 200 mg/kg, route intraperitoneal", "details": "in vivo", "method_in_brief": "as §1"}, "Mus musculus [13]": {"tested_on": "Mus musculus", "experiment": "Toxicity in C57/BL6 mouse assessed as decrease in number of rearings at 200 mg/kg, ip for 9 days measured after 2 hrs post last dose by open field test", "assay_type": "organism-based, C57Bl/6", "parameters": "dose 200 mg/kg, route intraperitoneal", "details": "in vivo", "method_in_brief": "as §1"}, "Rattus norvegicus [14]": {"tested_on": "Rattus norvegicus", "experiment": "Inhibition of NMDA in Wistar rat hippocampus pyramidal CA1 region assessed as reduction in amplitude of population spike at 200 mg/kg/day, ip measured up to 60 mins by electrophysologic method", "assay_type": "functional", "details": "1 h, read-out: INH, route intraperitoneal"}, "Rattus norvegicus [15]": {"tested_on": "Rattus norvegicus", "experiment": "Inhibition of NMDA in Wistar rat hippocampus pyramidal CA1 region assessed as reduction in amplitude of population spike at 200 mg/kg/day, ip up to 90 mins by electrophysologic method", "assay_type": "functional", "details": "1.5 h, read-out: INH, route intraperitoneal"}}, "note": "The source made the active and inactive calls. No cut-off for these calls is given here.", "data": [{"smiles": "O=C(NCCN1CCCC1)c1cc(=O)c2ccccc2[nH]1", "values": [{"measurement": "Activity", "setting": "Hippocampus", "value": "inactive"}]}, {"smiles": "CN(C)CCCNC(=O)c1cc(=O)c2ccccc2[nH]1", "values": [{"measurement": "inhibition", "setting": "Rattus norvegicus [1]", "value": "inactive"}, {"measurement": "Activity", "setting": "Hippocampus", "value": "inactive"}]}, {"smiles": "Cl.O=C(NCCN1CCCC1)c1cc(O)c2ccccc2n1", "values": [{"measurement": "Activity", "setting": "Mus musculus [2]", "value": "Non-toxic"}, {"measurement": "Activity", "setting": "Mus musculus [3]", "value": "Non-toxic"}, {"measurement": "Activity", "setting": "Mus musculus [4]", "value": "Non-toxic"}, {"measurement": "Activity", "setting": "Mus musculus [5]", "value": "Non-toxic"}, {"measurement": "Activity", "setting": "Mus musculus [6]", "value": "Non-toxic"}, {"measurement": "Activity", "setting": "Mus musculus [7]", "value": "Non-toxic"}]}, {"smiles": "CN1CCCCC1CNC(=O)c1cc(=O)c2ccccc2[nH]1", "note": "(centres undefined)", "values": [{"measurement": "Activity", "setting": "Hippocampus", "value": "inactive"}]}, {"smiles": "O=C(c1cc(=O)c2ccccc2[nH]1)N1CCN(Cc2ccccc2)CC1", "values": [{"measurement": "Activity", "setting": "Hippocampus", "value": "inactive"}]}, {"smiles": "O=C(O)c1cc(=O)c2ccccc2[nH]1", "note": "[TRANSTORINE]", "values": [{"measurement": "Activity", "setting": "Hippocampus", "value": 70, "unit": "%"}]}, {"smiles": "O=C(NCCN1CCOCC1)c1cc(=O)c2ccccc2[nH]1", "values": [{"measurement": "Activity", "setting": "Hippocampus", "value": "inactive"}]}, {"smiles": "Nc1ccccc1C(=O)C[C@H](N)C(=O)O.O=S(=O)(O)O", "values": [{"measurement": "Activity", "setting": "Mus musculus [2]", "value": "Non-toxic"}, {"measurement": "Activity", "setting": "Mus musculus [3]", "value": "Non-toxic"}, {"measurement": "Activity", "setting": "Mus musculus [4]", "value": "Non-toxic"}, {"measurement": "Activity", "setting": "Mus musculus [5]", "value": "Non-toxic"}, {"measurement": "Activity", "setting": "Mus musculus [6]", "value": "Toxic"}, {"measurement": "Activity", "setting": "Mus musculus [7]", "value": "Toxic"}, {"measurement": "Activity", "setting": "Hippocampus", "value": "inactive"}]}, {"smiles": "CN1CCN(C(=O)c2cc(=O)c3ccccc3[nH]2)CC1", "values": [{"measurement": "Activity", "setting": "Hippocampus", "value": "inactive"}]}, {"smiles": "O=C(NCCN1CCCCC1)c1cc(=O)c2ccccc2[nH]1", "values": [{"measurement": "Activity", "setting": "Hippocampus", "value": "inactive"}]}, {"smiles": "CN(C)CCCNC(=O)c1cc(O)c2ccccc2n1.Cl", "values": [{"measurement": "Activity", "setting": "Mus musculus [2]", "value": "Non-toxic"}, {"measurement": "Activity", "setting": "Mus musculus [3]", "value": "Non-toxic"}, {"measurement": "Activity", "setting": "Mus musculus [4]", "value": "Non-toxic"}, {"measurement": "Activity", "setting": "Mus musculus [5]", "value": "Non-toxic"}, {"measurement": "Activity", "setting": "Mus musculus [6]", "value": "Non-toxic"}, {"measurement": "Activity", "setting": "Mus musculus [7]", "value": "Non-toxic"}]}, {"smiles": "CCN(CC)CCNC(=O)c1cc(=O)c2ccccc2[nH]1", "values": [{"measurement": "Activity", "setting": "Hippocampus", "value": "inactive"}]}, {"smiles": "O=C(c1cc(=O)c2ccccc2[nH]1)N1CCNCC1", "values": [{"measurement": "Activity", "setting": "Hippocampus", "value": "inactive"}]}, {"smiles": "CN(C)CCNC(=O)c1cc(O)c2ccccc2n1.Cl", "values": [{"measurement": "Activity", "setting": "Mus musculus [8]", "value": "Non-toxic"}, {"measurement": "Activity", "setting": "Mus musculus [9]", "value": "Non-toxic"}, {"measurement": "Activity", "setting": "Mus musculus [10]", "value": "Non-toxic"}, {"measurement": "Activity", "setting": "Mus musculus [11]", "value": "Non-toxic"}, {"measurement": "Activity", "setting": "Mus musculus [12]", "value": "Toxic"}, {"measurement": "Activity", "setting": "Mus musculus [13]", "value": "Non-toxic"}, {"measurement": "Activity", "setting": "Hippocampus", "value": 50, "unit": "%"}, {"measurement": "inhibition in vivo at 200 mg/kg/day", "setting": "Rattus norvegicus [14]", "value": 25, "unit": "%"}, {"measurement": "inhibition in vivo at 200 mg/kg/day", "setting": "Rattus norvegicus [15]", "value": 30, "unit": "%"}]}]}
